Laboratory results taken from ChEMBL document CHEMBL3244367, “Synthesis and determination of antiviral activity of the 2'(3')-O-methyl derivatives of ribavirin (1-beta-D-ribofuranosyl-1,2,4-triazole-3-carboxamide)” (1977).
Values after ≈ are worked out from the molar mass of the structure shown. Active and inactive are the calls of the source. The rule behind the calls is not given here.

Assays:
[1] = system: Vesicular stomatitis virus; experiment: Antiviral activity against Vesicular stomatitis virus infected in primary rabbit kidney cells assessed as inhibition of virus-induced cytopathogenicity treated immediately after virus adsorption measured 2 days after virus infection; assay type: functional; conditions: 48 h
kidney = experiment: Inhibition of DNA synthesis in primary rabbit kidney cells assessed as inhibition of [3H]thymidine incorporation into DNA at 100 ug/mL; assay type: functional, cell-based; conditions: Oryctolagus cuniculus
In short: (§1)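 Host-cell DNA synthesis in primary rabbit kidney cells, measured as [methyl-3H]thymidine incorporation into DNA. ID50 is the dose inhibiting thymidine incorporation by 50%. The highest concentration tested was 100 μg/mL.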

Coxsackievirus B4 = experiment: Antiviral activity against Coxsackievirus B4 infected in human HeLa cells assessed as inhibition of virus-induced cytopathogenicity treated immediately after virus adsorption measured 2 days after virus infection; assay type: functional; conditions: Enterovirus B, 48 h
Human alphaherpesvirus 1 = experiment: Antiviral activity against Herpes simplex virus 1 infected in primary rabbit kidney cells assessed as inhibition of virus-induced cytopathogenicity treated immediately after virus adsorption measured 3 days after virus infection; assay type: functional; conditions: Human alphaherpesvirus 1, 72 h
In short: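 Compound added right after virus adsorption; 100 CCID50 virus per culture. Cytopathogenicity was scored once complete in untreated infected controls. The value is the concentration giving 50% inhibition of viral cytopathogenicity.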

Poliovirus 1 = experiment: Antiviral activity against Poliovirus type 1 infected in human HeLa cells assessed as inhibition of virus-induced cytopathogenicity treated immediately after virus adsorption measured 2 days after virus infection; assay type: functional; conditions: Enterovirus C, 48 h
[2] = Inhibition of DNA synthesis in primary rabbit kidney cells assessed as inhibition of [3H]thymidine incorporation into DNA; assay type: functional; conditions: Oryctolagus cuniculus, read-out: ID50 (the source's name); in short: as §1

Structure (SMILES)	MIC50 [1]	inhibition (kidney)	MIC50 (Coxsackievirus B4)	MIC50 (Human alphaherpesvirus 1)	MIC50 (Poliovirus 1)	IC50 [2]
CO[C@H]1[C@@H](O)[C@H](n2cnc(C(N)=O)n2)O[C@@H]1CO	> 200 µg/mL	inactive	> 200 µg/mL	> 200 µg/mL	> 200 µg/mL	
NC(=O)c1ncn([C@@H]2O[C@H](CO)[C@@H](O)[C@H]2O)n1 [RIBAVIRIN]	70 µg/mL (≈ 287 µM)		40 µg/mL (≈ 164 µM)	20 µg/mL (≈ 81.9 µM)	40 µg/mL (≈ 164 µM)	20 µg/mL (≈ 81.9 µM)
CO[C@@H]1[C@H](O)[C@@H](CO)O[C@H]1n1cnc(C(N)=O)n1	> 200 µg/mL	inactive	> 200 µg/mL	> 200 µg/mL	> 200 µg/mL	
